Measurements: ChEMBL document CHEMBL4334481, “First Nondiscriminating Translocator Protein Ligands Produced from a Carbazole Scaffold” (J Med Chem, 2019)
Calls of active or inactive are those of the source. No cut-off for these calls is given here.

Key:
Translocator protein [1] = target: T1, Translocator protein (Homo sapiens, UniProt P30536); assay: Displacement of [3H]PK11195 from wild-type human TSPO expressed in HEK293 cell membranes after 90 mins by scintillation counting method
Homo sapiens [2] = species on record: Homo sapiens; assay: Selectivity ratio of ki for human TSPO A147T mutant expressed in HEK293 cell membranes to ki for human TSPO expressed in HEK293 cell membranes; format: cell-based
In short: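 Membranes from stably transfected HEK293 cells (PBS/0.04% EDTA detachment, homogenised in Tris-HCl, washed by 48000 g spins), 20 µg protein/well for WT or 10 µg/well for A147T, incubated with 10 nM [3H]PK 11195 and competitor at log-spaced 3.1 nM–10 µM, 90 min, 4 °C.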

[3] = tested on: Translocator protein (Homo sapiens), P30536 [UNDEFINED MUTATION]; assay: Binding affinity to human TSPO A147T mutant expressed in HEK293 cells assessed as inhibition of cell viability at 100 uM incubated for 48 hrs by CellTiter Blue assay relative to control; format: cell-based
Translocator protein (Homo sapiens), P30536 [UNDEFINED MUTATION], sequence (P30536 whole entry, looked up, stated change not applied): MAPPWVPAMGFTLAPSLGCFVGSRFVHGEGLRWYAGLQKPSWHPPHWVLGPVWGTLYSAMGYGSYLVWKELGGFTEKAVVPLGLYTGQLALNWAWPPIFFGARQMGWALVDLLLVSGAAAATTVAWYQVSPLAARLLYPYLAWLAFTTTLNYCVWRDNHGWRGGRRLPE
In short: (§1)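 Stably transfected WT or A147T TSPO HEK293 cells, 8.75 x 10^3/well on poly-L-lysine (100 µg/mL) plates for 24 h, then 100 µM ligand for 48 h. CellTiter Blue (resazurin) added for 4 h at 37 °C; fluorescence 530 ex/590 em; normalised to vehicle-treated cells; three independent experiments; two-way ANOVA with Dunnett's test.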

Translocator protein [4] = target: T1, Translocator protein; assay: Binding affinity to wild-type human TSPO expressed in HEK293 cells assessed as inhibition of cell proliferation at 100 uM incubated for 48 hrs by Brdu incorporation-based ELISA relative to control
In short: (§2)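 Stably transfected WT or A147T TSPO HEK293 cells, 8.75 x 10^3/well on poly-L-lysine-coated plates for 24 h, then 100 µM ligand for 48 h. BrdU added 4 h at 37 °C, BrdU incorporation ELISA stopped with 1 M sulfuric acid, absorbance 450 nm; normalised to vehicle-treated controls; n ≥ 3; two-way ANOVA with Dunnett's test.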

Translocator protein [5] = target: T1, Translocator protein; assay: Binding affinity to wild-type human TSPO expressed in HEK293 cells assessed as inhibition of cell viability at 100 uM incubated for 48 hrs by CellTiter Blue assay relative to control; format: cell-based; in short: as §1
[6] = target: Translocator protein (Rattus norvegicus) (UniProt P16257); assay: Binding affinity to TSPO in rat C6 glioma cells assessed as steroidogenic activity by measuring increase in pregnenolone level after 2 hrs by ELISA; format: cell-based
Translocator protein (Rattus norvegicus), sequence (P16257 whole entry, looked up): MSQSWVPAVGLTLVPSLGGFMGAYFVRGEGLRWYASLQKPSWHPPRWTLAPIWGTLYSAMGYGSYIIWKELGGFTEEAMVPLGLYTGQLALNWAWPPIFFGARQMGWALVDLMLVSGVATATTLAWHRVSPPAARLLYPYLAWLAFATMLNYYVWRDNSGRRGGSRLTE
In short: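 C6 glioma cells plated at 1 x 10^5/well, after 24 h washed twice with ELISA buffer (HEPES-NaOH pH 7.4, 0.1% BSA, glucose, salts), then ligand 100 µM for 2 h in buffer containing trilostane 25 µM and SU10603 10 µM; vehicle 0.1% DMSO. Buffer collected, spun 1500 g, pregnenolone quantified by ELISA; n ≥ 3; one-way ANOVA with Dunnett's test.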

[7] = tested on: Translocator protein (Homo sapiens), P30536 [UNDEFINED MUTATION]; assay: Binding affinity to human TSPO A147T mutant expressed in HEK293 cells assessed as inhibition of cell proliferation at 100 uM incubated for 48 hrs by Brdu incorporation-based ELISA relative to control; in short: as §2
Translocator protein [8] = target: T1, Translocator protein; assay: Displacement of [3H]PK11195 from human TSPO A147T mutant expressed in HEK293 cells after 90 mins by scintillation counting method; format: cell-based
Translocator protein [9] = target: T1, Translocator protein; assay: Displacement of [3H]PK11195 from wild-type human TSPO expressed in HEK293 cells after 90 mins by scintillation counting method; format: cell-based
Homo sapiens [10] = species on record: Homo sapiens; assay: Selectivity ratio of ki for human TSPO A147T mutant expressed in HEK293 cells to ki for human TSPO expressed in HEK293 cells; format: cell-based
Translocator protein [11] = target: T1, Translocator protein; assay: Potency index, ratio of PK11195 Ki to compound Ki for wild-type human TSPO expressed in HEK293 cell membranes; format: cell-based
[12] = tested on: Translocator protein (Homo sapiens), P30536 [UNDEFINED MUTATION]; assay: Potency index, ratio of PK11195 Ki to compound Ki for human TSPO A147T mutant expressed in HEK293 cell membranes; format: cell-based
[13] = tested on: Translocator protein (Homo sapiens), P30536 [UNDEFINED MUTATION]; assay: Positive allosteric modulation of human TSPO A147T mutant expressed in HEK293 cells assessed as potentiation of PK11195-induced reduction in cell proliferation at 100 uM after 48 hrs by Brdu incorporation-based ELISA
In short: (§3)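 WT or A147T TSPO HEK293 cells (8.75 x 10^3/well, poly-L-lysine plates, 24 h) co-treated with 100 µM PK 11195 plus 100 µM ligand for 48 h; proliferation by BrdU ELISA (4 h BrdU labelling, 450 nm read); compared with PK 11195 alone; n ≥ 3; two-way ANOVA with Dunnett's test.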

Translocator protein [14] = target: T1, Translocator protein; assay: Positive allosteric modulation of wild-type human TSPO expressed in HEK293 cells assessed as potentiation of PK11195-induced reduction in cell proliferation at 100 uM after 48 hrs by Brdu incorporation-based ELISA; in short: as §3

T1 sequence (P30536 whole entry): as the sequence (P30536 whole entry, looked up, stated change not applied) above

Row | Compound | Ki (Translocator protein [1]) | Ratio Ki (Homo sapiens [2]) | inhibition [3] | inhibition (Translocator protein [5]) | further results
1 | CCN(Cc1ccccc1F)C(=O)Cn1c2ccccc2c2ccccc21 | 184 nM | 17 |  |  | 
2 | CC[C@@H](C)N(C)C(=O)c1cc2ccccc2c(-c2ccccc2Cl)n1 |  |  | 68% | 65% | inhibition (Translocator protein [4]): 83%; Activity [6]: Active; inhibition [7]: 81%
3 | CCN(Cc1cccc(OC)c1)C(=O)Cn1c2ccccc2c2cc(Br)ccc21 | 469 nM | 1 | inactive | inactive | inhibition (Translocator protein [4]): inactive; inhibition [7]: inactive
4 | CCN(Cc1ccccc1C(F)(F)F)C(=O)Cn1c2ccccc2c2ccccc21 | > 10000 nM |  |  |  | 
5 | CN(C)C(=O)Cn1c2ccccc2c2ccccc21 | > 10000 nM |  |  |  | 
6 | CCN(Cc1ccccc1)C(=O)Cn1c2ccccc2c2ccccc21 | 70 nM | 4.5 | inactive | inactive | inhibition (Translocator protein [4]): inactive; inhibition [7]: inactive
7 | CCN(Cc1cccc(OC)c1)C(=O)Cn1c2ccccc2c2ccccc21 | 96.1 nM | 1 | inactive | inactive | inhibition (Translocator protein [4]): inactive; Ki (Translocator protein [8]): 277 nM; Activity [6]: inactive; inhibition [7]: inactive; Ki (Translocator protein [9]): 217 nM; Ratio Ki (Homo sapiens [10]): 1.2
8 | CN(Cc1ccccc1)C(=O)Cn1c2ccccc2c2ccccc21 | 53 nM | 2.5 | inactive | inactive | inhibition (Translocator protein [4]): inactive; inhibition [7]: inactive
9 | CCN(Cc1cccc(F)c1)C(=O)Cn1c2ccccc2c2ccccc21 | 563 nM | > 17.8 |  |  | 
10 | CCN(Cc1cccc(OC)c1)C(=O)Cn1c2ccccc2c2cc(-c3ccccc3)ccc21 | 385 nM | 1.1 | inactive | inactive | inhibition (Translocator protein [4]): inactive; inhibition [7]: Active
11 | CCN(CC)C(=O)Cn1c2ccccc2c2ccccc21 |  | 5.9 |  |  | 
12 | CCN(Cc1ccc(OC)cc1)C(=O)Cn1c2ccccc2c2ccccc21 | 4740 nM | > 2.1 |  |  | 
13 | O=C(Cn1c2ccccc2c2ccccc21)NCc1ccccc1 | > 10000 nM |  |  |  | 
14 | COc1cccc(CN(C)C(=O)Cn2c3ccccc3c3cc(-c4ccccc4Cl)ccc32)c1 | 231 nM | 0.9 | inactive | inactive | 
15 | CCN(Cc1ccc(NC(C)=O)cc1)C(=O)Cn1c2ccccc2c2ccccc21 | > 10000 nM |  |  |  | 
16 | CCN(Cc1cccc(OC)c1)C(=O)Cn1c2ccccc2c2cc(-c3ccc(OC)cc3)ccc21 | 447 nM | 0.8 |  |  | 
17 | COc1ccc(-c2ccc3c(c2)c2ccccc2n3CC(=O)N(C)Cc2cccc(OC)c2)cc1 | 6.6 nM | 3.8 | inactive | inactive | inhibition (Translocator protein [4]): inactive; Ratio Ki (Translocator protein [11]): 3.4; Ratio Ki [12]: 1.1; Ki (Translocator protein [8]): 23.2 nM; Activity [6]: inactive; inhibition [7]: inactive; Ki (Translocator protein [9]): 3.2 nM; Ratio Ki (Homo sapiens [10]): 7.3
18 | COc1cccc(CN(C)C(=O)Cn2c3ccccc3c3cc(-c4ccccc4)ccc32)c1 | 231 nM | 0.9 | inactive | inactive | Activity [13]: Active; Activity (Translocator protein [14]): Active; inhibition (Translocator protein [4]): inactive; inhibition [7]: inactive
19 | COc1cccc(CN(C)C(=O)Cn2c3ccccc3c3cc(Br)ccc32)c1 | > 10000 nM |  |  |  | 
20 | COc1cccc(CN(C)C(=O)Cn2c3ccccc3c3cc(-c4cccc(Cl)c4)ccc32)c1 | 201 nM | 3.2 |  |  | 
21 | CCN(Cc1ccc(F)cc1)C(=O)Cn1c2ccccc2c2ccccc21 | 694 nM | > 14.4 |  |  | 
22 | CCN(Cc1ccccc1NC(C)=O)C(=O)Cn1c2ccccc2c2ccccc21 | 243 nM | > 41.2 |  |  | 
23 | CCN(Cc1ccncc1)C(=O)Cn1c2ccccc2c2ccccc21 | > 10000 nM |  |  |  | 
24 | CCN(Cc1cccnc1)C(=O)Cn1c2ccccc2c2ccccc21 | > 10000 nM |  |  |  | 
25 | CCN(Cc1ccccc1OC)C(=O)Cn1c2ccccc2c2ccccc21 | 1530 nM | 1 |  |  | 
26 | COc1cccc(CN(C)C(=O)Cn2c3ccccc3c3cc(-c4ccc(Cl)cc4)ccc32)c1 | 3550 nM | 0.5 |  |  | 
27 | CCN(Cc1cccc(C(F)(F)F)c1)C(=O)Cn1c2ccccc2c2ccccc21 | > 10000 nM |  |  |  | 
28 | CCN(Cc1ccc(C(F)(F)F)cc1)C(=O)Cn1c2ccccc2c2ccccc21 | > 10000 nM |  |  |  | 
29 | CCN(Cc1cccc(NC(C)=O)c1)C(=O)Cn1c2ccccc2c2ccccc21 | > 10000 nM |  |  |  | 
30 | CCN(Cc1ccccn1)C(=O)Cn1c2ccccc2c2ccccc21 | > 10000 nM |  |  |  | 
